In assay [1] the target is Metabotropic glutamate receptor 2 (Rattus norvegicus, UniProt P31421). The assay is described as follows: Activity at rat cloned mGluR2 expressed in CHO cells assessed as effect on cAMP accumulation. It counts as functional, cell-based. The method in brief:
(§1)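 Second-messenger functional assay on rat mGluR1a (group I), mGluR2 (group II) and mGluR4 (group III) expressed in CHO cells. EC50 in µM with pEC50, reported as mean [pEC50 ± SEM] of at least three independent experiments.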

A further assay concerns the target Glutamate NMDA receptor. In words: Displacement of [3H]CGP-39653 from NMDA receptor in rat cortical membrane. It counts as cell membranes. The method in brief: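 NMDA receptor binding on rat cortical membranes prepared by the Ransom and Stec method, with [3H]CGP39653 as radioligand. Ki in µM reported as mean [pKi ± SEM] of at least three individual experiments.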

A short description of assay [2]: Displacement of [3H]KA from kainate receptor in rat cortical membrane. It is filed as cell membranes. The method in brief:
(§2)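 Competition binding on rat cortical membranes prepared by the Ransom and Stec method, using [3H]AMPA (AMPA receptors) or [3H]KA (kainate receptors). IC50 in µM reported as mean [pIC50 ± SEM] of at least three individual experiments.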

Assay [3] concerns the target Metabotropic glutamate receptor 1 (Rattus norvegicus, UniProt P23385). In words: Activity at rat cloned mGluR1a expressed in CHO cells assessed as effect on cAMP accumulation. It counts as functional, cell-based. The method in brief: as §1
The nature of assay [4]: Displacement of [3H]AMPA from AMPA receptor in rat cortical membrane. It counts as cell membranes. The method, boiled down:
as §2

The target of assay [5] is Metabotropic glutamate receptor 4 (Rattus norvegicus, UniProt P31423). In words: Activity at rat cloned mGluR4 expressed in CHO cells assessed as effect on cAMP accumulation. It counts as functional, cell-based. The method in brief: as §1
The target of assay [6] is Glutamate receptor ionotropic, kainate 1 (Rattus norvegicus, UniProt P22756). The assay is described as follows: Activity at rat cloned iGluR5 expressed in human HEK293 cells by calcium imaging assay. It counts as cell-based.
In assay [7] the target is Glutamate receptor 3 (Rattus norvegicus) (UniProt P19492). The assay is described as follows: Activity at rat cloned iGluR3 expressed in human HEK293 cells by calcium imaging assay relative to L-glutamate. It counts as cell-based. The arrangement: concentration or dose not given beside the values. The method in brief:
(§3)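 Rat iGluR1–6 subtypes cloned and expressed in HEK cells: iGluR2, iGluR5 and iGluR6 as the Q forms; iGluR1–4 marked with subscript "i". Receptor activation was read by Fluo-4 calcium imaging.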

For assay [8], the target named is Glutamate receptor ionotropic, kainate 2 (Rattus norvegicus, UniProt P42260). The assay is described as follows: Activity at rat cloned iGluR6 expressed in human HEK293 cells by calcium imaging assay. It is filed as cell-based. The method in brief: as §3
A further assay concerns the target Glutamate receptor 2 (Rattus norvegicus, UniProt P19491). The assay is described as follows: Activity at rat cloned iGluR2 expressed in human HEK293 cells by calcium imaging assay. It counts as cell-based.
The target in a further assay is Glutamate receptor 4 (Rattus norvegicus, UniProt P19493). In words: Activity at rat cloned iGluR4 expressed in human HEK293 cells by calcium imaging assay. It counts as cell-based. The method, boiled down: as §3
Assay [9] has as its target Glutamate receptor ionotropic, kainate 2 (Rattus norvegicus) (UniProt P42260). In words: Activity at rat cloned iGluR6 expressed in human HEK293 cells by calcium imaging assay relative to L-glutamate. It counts as cell-based. The arrangement: concentration or dose not given beside the values. The method in brief: as §3
Another assay deals with Glutamate receptor 3 (Rattus norvegicus, UniProt P19492). In words: Activity at rat cloned iGluR3 expressed in human HEK293 cells by calcium imaging assay. It counts as cell-based. The method, boiled down:
as §3

Assay [10] concerns the target Glutamate receptor 1 (Rattus norvegicus) (UniProt P19490). In words: Activity at rat cloned iGluR1 expressed in human HEK293 cells by calcium imaging assay relative to L-glutamate. It is filed as cell-based. The arrangement: concentration or dose not given beside the values. The method, boiled down:
as §3

For assay [11], the target named is Glutamate receptor 4 (Rattus norvegicus) (UniProt P19493). The assay is described as follows: Activity at rat cloned iGluR4 expressed in human HEK293 cells by calcium imaging assay relative to L-glutamate. It is filed as cell-based. The arrangement: concentration or dose not given beside the values. The method, boiled down:
as §3

In the next assay the target is Glutamate receptor 1 (Rattus norvegicus, UniProt P19490). In words: Activity at rat cloned iGluR1 expressed in human HEK293 cells by calcium imaging assay. It counts as cell-based. The method, boiled down:
as §3

Assay [12] concerns the target Glutamate receptor ionotropic, kainate 1 (Rattus norvegicus) (UniProt P22756). In words: Activity at rat cloned iGluR5 expressed in human HEK293 cells by calcium imaging assay relative to L-glutamate. On the set-up: concentration or dose not given beside the values. It counts as cell-based. The method, boiled down: as §3
Assay [13] deals with Glutamate receptor 2 (Rattus norvegicus) (UniProt P19491). In words: Activity at rat cloned iGluR2 expressed in human HEK293 cells by calcium imaging assay relative to L-glutamate. It is filed as cell-based. On the set-up: concentration or dose not given beside the values. The method in brief:
as §3

We go through eight compounds from ChEMBL document CHEMBL1142433, “Synthesis and pharmacological characterization at glutamate receptors of the four enantiopure isomers of tricholomic acid” (J Med Chem, 2008).

Bounds are passed on as bounds.

Sequence of Glutamate receptor 4 (P19493 whole entry): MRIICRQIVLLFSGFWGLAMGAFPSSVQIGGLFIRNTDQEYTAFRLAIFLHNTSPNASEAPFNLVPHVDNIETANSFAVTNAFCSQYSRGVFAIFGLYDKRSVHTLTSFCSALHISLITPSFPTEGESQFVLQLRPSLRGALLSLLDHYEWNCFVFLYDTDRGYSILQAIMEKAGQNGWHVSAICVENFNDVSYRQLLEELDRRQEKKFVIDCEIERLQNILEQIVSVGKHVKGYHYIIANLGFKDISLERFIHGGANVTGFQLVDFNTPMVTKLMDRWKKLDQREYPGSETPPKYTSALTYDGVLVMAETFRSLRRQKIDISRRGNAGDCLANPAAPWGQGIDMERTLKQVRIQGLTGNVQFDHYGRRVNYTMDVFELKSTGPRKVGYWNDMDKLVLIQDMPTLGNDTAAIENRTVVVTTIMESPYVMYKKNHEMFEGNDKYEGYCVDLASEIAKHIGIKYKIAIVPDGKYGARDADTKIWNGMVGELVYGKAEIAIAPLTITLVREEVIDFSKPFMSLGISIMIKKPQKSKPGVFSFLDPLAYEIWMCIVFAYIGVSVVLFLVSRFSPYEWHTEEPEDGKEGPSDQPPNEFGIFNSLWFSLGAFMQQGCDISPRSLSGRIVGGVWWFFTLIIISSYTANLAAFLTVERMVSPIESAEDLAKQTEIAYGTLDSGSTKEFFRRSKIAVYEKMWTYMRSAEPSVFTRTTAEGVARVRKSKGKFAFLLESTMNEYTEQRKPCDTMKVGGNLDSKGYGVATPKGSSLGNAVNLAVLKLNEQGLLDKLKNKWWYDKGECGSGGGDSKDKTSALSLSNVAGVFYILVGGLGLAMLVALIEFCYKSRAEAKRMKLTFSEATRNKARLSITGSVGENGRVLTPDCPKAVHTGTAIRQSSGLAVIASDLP
Sequence of Glutamate receptor 4 (Rattus norvegicus) (P19493 whole entry): as above
Sequence of Metabotropic glutamate receptor 1 (P23385 whole entry): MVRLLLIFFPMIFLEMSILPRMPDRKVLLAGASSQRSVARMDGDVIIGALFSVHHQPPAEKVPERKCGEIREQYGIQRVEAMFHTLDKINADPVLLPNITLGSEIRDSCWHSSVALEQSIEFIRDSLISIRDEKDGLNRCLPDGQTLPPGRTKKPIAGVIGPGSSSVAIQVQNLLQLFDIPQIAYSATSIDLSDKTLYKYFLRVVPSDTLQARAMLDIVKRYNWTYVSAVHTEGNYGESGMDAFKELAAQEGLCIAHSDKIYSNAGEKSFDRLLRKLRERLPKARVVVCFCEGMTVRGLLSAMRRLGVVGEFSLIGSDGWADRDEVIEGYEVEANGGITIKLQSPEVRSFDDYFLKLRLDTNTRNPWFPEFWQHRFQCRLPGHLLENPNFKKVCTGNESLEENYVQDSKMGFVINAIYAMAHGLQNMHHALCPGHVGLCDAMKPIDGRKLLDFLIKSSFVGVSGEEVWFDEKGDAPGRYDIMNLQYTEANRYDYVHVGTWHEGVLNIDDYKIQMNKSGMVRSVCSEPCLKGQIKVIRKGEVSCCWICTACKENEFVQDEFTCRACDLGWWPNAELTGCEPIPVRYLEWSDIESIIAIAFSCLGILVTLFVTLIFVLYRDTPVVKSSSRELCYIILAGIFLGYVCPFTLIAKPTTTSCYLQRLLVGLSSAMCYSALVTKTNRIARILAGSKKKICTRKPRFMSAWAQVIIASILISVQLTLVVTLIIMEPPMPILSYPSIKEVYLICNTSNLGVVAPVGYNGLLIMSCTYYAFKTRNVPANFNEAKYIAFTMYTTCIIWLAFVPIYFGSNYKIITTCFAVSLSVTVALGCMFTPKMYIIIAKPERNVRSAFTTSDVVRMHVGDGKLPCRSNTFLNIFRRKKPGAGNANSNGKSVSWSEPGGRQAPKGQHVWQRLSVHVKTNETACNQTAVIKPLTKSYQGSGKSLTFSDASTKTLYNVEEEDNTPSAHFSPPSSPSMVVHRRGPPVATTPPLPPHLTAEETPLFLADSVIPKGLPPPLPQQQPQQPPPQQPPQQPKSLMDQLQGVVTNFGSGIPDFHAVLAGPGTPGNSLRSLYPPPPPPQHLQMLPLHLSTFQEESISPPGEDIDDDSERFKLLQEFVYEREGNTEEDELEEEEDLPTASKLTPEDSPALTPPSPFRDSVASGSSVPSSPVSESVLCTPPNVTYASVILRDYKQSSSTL
Sequence of Glutamate receptor ionotropic, kainate 1 (P22756 whole entry): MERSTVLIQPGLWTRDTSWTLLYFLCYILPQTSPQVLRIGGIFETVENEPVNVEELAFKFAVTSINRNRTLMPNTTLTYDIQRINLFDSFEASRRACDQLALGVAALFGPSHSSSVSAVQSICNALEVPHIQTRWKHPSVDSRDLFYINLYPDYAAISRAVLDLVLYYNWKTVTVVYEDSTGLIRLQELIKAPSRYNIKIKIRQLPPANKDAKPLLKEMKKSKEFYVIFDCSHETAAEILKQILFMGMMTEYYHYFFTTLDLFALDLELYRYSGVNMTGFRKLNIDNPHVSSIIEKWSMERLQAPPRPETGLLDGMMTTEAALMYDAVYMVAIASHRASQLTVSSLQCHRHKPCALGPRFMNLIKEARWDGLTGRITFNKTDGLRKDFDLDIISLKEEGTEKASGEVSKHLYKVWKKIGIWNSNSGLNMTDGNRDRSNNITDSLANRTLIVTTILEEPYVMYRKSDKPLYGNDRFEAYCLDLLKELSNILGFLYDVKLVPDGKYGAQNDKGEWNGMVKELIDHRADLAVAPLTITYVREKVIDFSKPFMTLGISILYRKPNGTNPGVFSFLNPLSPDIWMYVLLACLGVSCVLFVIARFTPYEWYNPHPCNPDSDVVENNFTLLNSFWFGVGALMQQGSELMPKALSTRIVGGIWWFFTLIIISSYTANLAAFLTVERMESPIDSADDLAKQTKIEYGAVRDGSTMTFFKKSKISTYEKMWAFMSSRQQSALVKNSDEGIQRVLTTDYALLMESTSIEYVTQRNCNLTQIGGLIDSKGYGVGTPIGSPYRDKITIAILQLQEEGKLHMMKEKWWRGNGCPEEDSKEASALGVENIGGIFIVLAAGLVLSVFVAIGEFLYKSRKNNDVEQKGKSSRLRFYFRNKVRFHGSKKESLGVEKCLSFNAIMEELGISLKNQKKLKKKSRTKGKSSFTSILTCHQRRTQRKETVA
Sequence of Glutamate receptor ionotropic, kainate 1 (Rattus norvegicus) (P22756 whole entry): as above
Sequence of Metabotropic glutamate receptor 2 (P31421 whole entry): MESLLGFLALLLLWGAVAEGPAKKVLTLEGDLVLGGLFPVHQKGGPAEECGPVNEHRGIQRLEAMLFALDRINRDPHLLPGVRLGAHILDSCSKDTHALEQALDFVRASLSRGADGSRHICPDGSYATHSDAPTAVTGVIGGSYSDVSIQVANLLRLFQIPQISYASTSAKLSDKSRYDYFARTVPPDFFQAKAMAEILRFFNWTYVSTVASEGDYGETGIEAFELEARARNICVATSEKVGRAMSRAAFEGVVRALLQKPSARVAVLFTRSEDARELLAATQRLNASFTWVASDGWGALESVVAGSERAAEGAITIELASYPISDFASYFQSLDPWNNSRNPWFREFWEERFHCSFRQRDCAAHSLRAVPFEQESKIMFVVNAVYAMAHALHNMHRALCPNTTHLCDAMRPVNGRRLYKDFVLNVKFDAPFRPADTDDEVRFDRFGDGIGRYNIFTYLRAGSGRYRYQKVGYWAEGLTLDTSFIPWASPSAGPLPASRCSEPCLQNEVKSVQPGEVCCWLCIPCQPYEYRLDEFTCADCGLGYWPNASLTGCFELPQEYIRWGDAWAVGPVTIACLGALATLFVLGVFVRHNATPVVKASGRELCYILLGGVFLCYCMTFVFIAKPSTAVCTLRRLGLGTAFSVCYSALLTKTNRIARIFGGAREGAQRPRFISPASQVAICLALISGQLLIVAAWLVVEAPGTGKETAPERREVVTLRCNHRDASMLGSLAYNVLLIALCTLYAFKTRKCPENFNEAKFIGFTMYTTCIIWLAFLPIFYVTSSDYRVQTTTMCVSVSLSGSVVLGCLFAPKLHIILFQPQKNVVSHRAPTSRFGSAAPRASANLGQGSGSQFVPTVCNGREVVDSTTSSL
Sequence of Glutamate receptor 1 (Rattus norvegicus) (P19490 whole entry): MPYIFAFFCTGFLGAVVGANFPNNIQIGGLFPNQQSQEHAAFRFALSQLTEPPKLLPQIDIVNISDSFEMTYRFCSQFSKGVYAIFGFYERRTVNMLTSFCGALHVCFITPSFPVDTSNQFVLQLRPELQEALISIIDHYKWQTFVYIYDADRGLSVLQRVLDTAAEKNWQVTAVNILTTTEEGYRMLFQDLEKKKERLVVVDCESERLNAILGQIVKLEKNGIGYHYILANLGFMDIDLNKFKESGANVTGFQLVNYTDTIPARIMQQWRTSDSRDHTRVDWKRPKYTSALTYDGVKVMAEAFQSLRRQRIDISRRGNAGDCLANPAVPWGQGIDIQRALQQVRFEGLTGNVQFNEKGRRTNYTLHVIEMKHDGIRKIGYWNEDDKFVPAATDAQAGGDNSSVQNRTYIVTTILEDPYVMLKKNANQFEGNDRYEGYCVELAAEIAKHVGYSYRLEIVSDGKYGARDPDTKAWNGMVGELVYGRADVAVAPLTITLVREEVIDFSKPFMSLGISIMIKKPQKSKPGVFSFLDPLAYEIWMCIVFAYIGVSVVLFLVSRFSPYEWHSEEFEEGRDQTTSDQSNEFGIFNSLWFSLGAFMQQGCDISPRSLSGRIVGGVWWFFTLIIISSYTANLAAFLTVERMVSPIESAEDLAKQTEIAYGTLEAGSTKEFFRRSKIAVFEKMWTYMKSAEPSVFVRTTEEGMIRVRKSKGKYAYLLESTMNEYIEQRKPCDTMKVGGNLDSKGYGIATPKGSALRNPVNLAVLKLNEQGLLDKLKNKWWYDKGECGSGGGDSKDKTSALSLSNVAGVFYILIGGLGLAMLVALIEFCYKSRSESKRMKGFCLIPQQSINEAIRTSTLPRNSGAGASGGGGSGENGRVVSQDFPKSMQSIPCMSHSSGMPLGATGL
Sequence of Glutamate receptor 1 (P19490 whole entry): as above

In the case of `NC(C(=O)O)C1CC(O)=NO1` (racemic; form 1) [TRICHOLOMIC ACID], the figures for the EC50 in [1], in assay [3] (read-out: EC50) and in assay [5] were above 1000 µM, 790 µM and above 1000 µM, respectively. Moreover, the half-maximal inhibitory concentration (IC50) was 1.5 µM at Glutamate NMDA receptor, 0.76 µM in assay [2] and 1.1 µM in [4]. Further, the results for the “Log IC50” value in [2] and in assay [4] were -6.14 and -5.86, respectively.

On to `N[C@@H](C(=O)O)[C@@H]1CC(O)=NO1`, for which the 50% effective concentration (EC50) (in assay [1]; in assay [6]; in [8]; at Glutamate receptor 2; on Glutamate receptor 4; at Glutamate receptor 3 (read-out: EC50)) was above 1000 µM each time. Further, the EC50 (in assay [3] (read-out: EC50); on Glutamate receptor 1; in [5]) was above 1000 µM in each case. Further, the Ki at Glutamate NMDA receptor is 75 µM. For the same compound, the values for the 50% inhibitory concentration (IC50) in assay [2] and in [4] were 11 µM and 12 µM, respectively. The figures for the “Log IC50” value in [2] and in assay [4] were -4.95 and -4.92, respectively. Also, the Activity in assay [7] is 10%; in assay [9], 15%; in assay [10], 13%; in [11] it was 7%; in assay [12], 8%; in assay [13] it was 14%.

On to `N[C@H](C(=O)O)[C@H]1CC(O)=NO1`, for which the concentration giving a half-maximal response (EC50) in assay [1] was 84 µM; in assay [6] it was above 1000 µM; in assay [8], above 1000 µM; at Glutamate receptor 2, above 1000 µM; on Glutamate receptor 4, above 1000 µM; at Glutamate receptor 3 (read-out: EC50), above 1000 µM. For the same compound, the EC50 was 82 µM in assay [3] (read-out: EC50), above 1000 µM on Glutamate receptor 1 and above 1000 µM in assay [5]. This compound came in with an inhibitory constant (Ki) on Glutamate NMDA receptor of 95 µM. For the same compound, the “Log Ki” value at Glutamate NMDA receptor is -4.03. For the same compound, the IC50 in [2] was 36 µM; in assay [4], above 100 µM. Besides, the “Log IC50” value in assay [2] was -4.45. Further, the Activity in assay [7] came out at 23%; in [9], 11%; in assay [10], 35%; in [11], 90%; in [12], 12%; in [13], 20%.

As for `NC(C(=O)O)C1CC(O)=NO1` (racemic; form 2) [TRICHOLOMIC ACID], the EC50 is 100 µM in assay [1], 110 µM in assay [3] (read-out: EC50) and 79.4 µM in [3] (read-out: Log EC50 (converted)). Also, the IC50 worked out at 73 µM at Glutamate NMDA receptor, 6 µM in assay [2] and 19 µM in assay [4]. In addition, the “Log IC50” value in assay [2] is listed as -5.22; in assay [4] it was -4.73.

Consider `N[C@H](C(=O)O)c1cc(=O)[nH]o1` [IBOTENIC ACID], for which the 50% effective concentration (EC50) in assay [6] is above 1000 µM; in [8], above 1000 µM; at Glutamate receptor 2, above 1000 µM; at Glutamate receptor 4, above 1000 µM; at Glutamate receptor 3 (read-out: EC50) it was above 1000 µM; in assay [3] (read-out: EC50), 43 µM. Moreover, the EC50 (on Glutamate receptor 1; in assay [5]) was above 1000 µM each time.

As for `N[C@H](C(=O)O)[C@@H]1CC(O)=NO1`, the EC50 in assay [1] is above 1000 µM; in assay [6], 280 µM; in [8], 82 µM; at Glutamate receptor 2, 480 µM; on Glutamate receptor 4, 30 µM; on Glutamate receptor 3 (read-out: EC50), 170 µM. Further, the EC50 is 155 µM at Glutamate receptor 3 (read-out: Log EC50 (converted)), 610 µM in assay [3] (read-out: EC50), 120 µM on Glutamate receptor 1 and above 1000 µM in assay [5]. The inhibition constant (Ki) at Glutamate NMDA receptor was 41 µM. Moreover, the IC50 is 0.29 µM in [2] and 0.95 µM in [4]. Moreover, the “Log IC50” value is recorded as -6.55 in [2] and -6.02 in assay [4]. Also, the Activity in [7] was 88%; in assay [9], 91%; in assay [10], 90%; in assay [11] it was 91%; in assay [12], 91%; in [13], 74%.

Turning to `N[C@@H](C(=O)O)[C@H]1CC(O)=NO1`, the EC50 (in assay [1]; in assay [6]; in [8]; at Glutamate receptor 2; on Glutamate receptor 4; at Glutamate receptor 3 (read-out: EC50)) was above 1000 µM throughout. For the same compound, the EC50 (in assay [3] (read-out: EC50); on Glutamate receptor 1; in [5]) was above 1000 µM in each case. On Glutamate NMDA receptor, the inhibition constant Ki was determined as 0.67 µM. In addition, the “Log Ki” value at Glutamate NMDA receptor was -6.19. Besides, the half-inhibitory concentration (IC50) in [2] and in [4] was above 100 µM each time. Further, the Activity in [7] is 10%; in assay [9], 11%; in assay [10], 15%; in [11], 9%; in [12], 10%; in assay [13], 13%.

On to `N[C@H](C(=O)O)c1cc(O)no1` [IBOTENIC ACID], for which the results for the IC50 in [2] and in assay [4] were 22 µM and above 100 µM, respectively. Besides, the “Log IC50” value in assay [2] is -4.66. In addition, the Activity came to 1% in assay [7]; 96% in [9]; 6% in assay [10]; 32% in [11]; 8% in assay [12]; 2% in assay [13].
